Source: PubChem BioAssay
ASAP1 inh: inhibitors of human ASAP1 ArfGAP activity. ASAP1-stimulated ARF1 GTP hydrolysis, GDP FP detection. inhibition, % at 16.5 µM. 0.19% of 360,000 active; in the data active = inhibition above about 25%
procasp7 counter: activates human procaspase-7, counter-screen for procaspase-3 activators. activation, % at 8.5 µM. P55210. 0.093% of 330,000 active. recombinant procaspase-7, Ac-DEVD-pNA absorbance 405 nm; D23A/D198A/D206A triple mutant, cannot self-cleave; scale: DMSO 0, 5 µM enzyme 100;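 active = percent activation above the screen-wide mean plus 3 SD, cut at about 25% in these data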
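signal = Epi-absorbance of released pNA at 405 nm, two timepoints | assay system = Uncleavable procaspase-7 mutant enzyme | reagent = Ac-DEVD-pNA substrate, 400 µM as added | times = 1 h enzyme–compound preincubation and 2 h substrate reaction, both 25 °C | benchmarks = low DMSO alone, high DMSO plus 5 µM PC-7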
LANA-H2A inh: blocks KSHV LANA binding to histone H2A/H2B | inhibition, % (concentration not given with the values) | 0.6% of 320,000 active | AID 2629 | cell-free LANA-H2A/H2B peptide, fluorescence polarization; in the data active = inhibition mostly above about 10%, no sharp cut-off; inactive = mostly below about 6.7%
ARFGAP1 inhibitor: rat ARFGAP1 inhibition. Arfgap1-stimulated ARF1 GTP hydrolysis, GDP FP detection. 0.26% of 360,000 active. inhibition, % at 16.5 µM. Q62848. AID 651572;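 active = inhibition above a per-plate limit, mean inhibition of low control wells plus 3 SD, cut at about 25% in these data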
Target sequence (Q62848 1-136 limits assumed): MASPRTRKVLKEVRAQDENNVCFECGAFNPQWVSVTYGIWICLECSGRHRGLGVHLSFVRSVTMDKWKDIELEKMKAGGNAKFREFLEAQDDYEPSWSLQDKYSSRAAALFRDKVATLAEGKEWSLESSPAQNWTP
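Material: truncated rat Arfgap1 GAP domain; Incubation: compound-enzyme preincubation 20 min, reaction 120 min, detection 60 min, 25 °C; Read-out: percent inhibition of Arfgap1-stimulated GTP hydrolysis; Technique: FP, GDP Alexa 633 tracer displaced from anti-GDP antibody, 620/688 nm; Controls: No-Arfgap1 wells (100%) versus DMSO full-reaction wells (0%); Replication: single well per compound.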
Yeast superoxide: caloric restriction mimetics inhibiting age-related superoxide in yeast | S. cerevisiae aged cells, superoxide DHE fluorescence; stronger effect = lower value | superoxide response (% of plate mean), % at 10 µM | 0.18% of 330,000 active;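 active = superoxide response under a set limit, about three screen SD below normal, cut at about 65% in these data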;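 also: yeast aged for seven days with compound at 30 °C before DHE staining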
proCasp3 act: procaspase-3 (human) activation | P42574 | recombinant procaspase-3 D3A, Ac-DEVD-pNA absorbance 405 nm | activation, % at 8.5 µM | 0.11% of 330,000 active;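 active = activation above the mean of all tested compounds plus 3 SD, cut at about 21% in these data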
Target sequence (P42574 whole entry D9A/D28A/D175A): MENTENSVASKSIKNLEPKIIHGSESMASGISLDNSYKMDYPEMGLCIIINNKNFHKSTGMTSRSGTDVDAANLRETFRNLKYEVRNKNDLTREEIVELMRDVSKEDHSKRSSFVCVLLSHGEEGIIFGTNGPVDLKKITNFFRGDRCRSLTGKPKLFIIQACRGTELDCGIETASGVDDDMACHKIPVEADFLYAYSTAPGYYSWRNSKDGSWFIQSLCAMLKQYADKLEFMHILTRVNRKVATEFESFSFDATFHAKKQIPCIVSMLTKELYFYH
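Assay system: Procaspase-3 D3A mutant, all three cleavage aspartates alanine. Buffer or medium: Zinc-free HEPES saline buffer with Triton X-100. Times: 1 h compound preincubation, 2 h substrate hydrolysis at 25 °C. Measured by: 405 nm absorbance of p-nitroaniline, reads at 0 and 120 min. Read-out basis: percent activation relative to control range. Replicates: singlicate.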
ARFGAP1 confirm: rat ARFGAP1 inhibition, confirmed; inhibition, % at 16.5 µM; AID 651608; 30% of 890 active; ARFGAP1-stimulated ARF1 GTP hydrolysis, GDP tracer FP; shares compounds with ARFGAP1 inhibitor;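 active = average inhibition over triplicates above the hit cutoff set in the earlier primary screen, cut at about 25% in these data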
A number is an active result; 0 = inactive; - = not tested or not shown. In the library only some 1.2% were active in any assay of this set; here they are far more common.

SMILES	ASAP1 inh	procasp7 counter	LANA-H2A inh	ARFGAP1 inhibitor	Yeast superoxide	proCasp3 act	ARFGAP1 confirm
COC(=O)c1nnn(-c2cccc(Cl)c2)c1C(=O)OC	0	0	0	25	0	0	0
O=C(CCSc1nnc(-c2ccncc2)o1)Nc1ccccc1Cl	0	0	0	29	0	0	0
Cc1cccc2nc(-c3cccc(NC(=O)c4ccc(Cl)cc4)c3)cn12	0	0	0	57.7	0	0	0
O=C(N=Nc1c(O)[nH]c2ccccc12)c1cc(-c2cccs2)[nH]n1	0	0	0	30	0	0	32
COc1ccc(C(=O)N/N=C/c2ccc(OC)c(COc3c(F)c(F)cc(F)c3F)c2)cc1	0	-	0	0	0	-	-
CCCCCn1c(=O)[nH]c2cc(C(=O)N3CCN(C(=O)OCC)CC3)ccc2c1=O	0	0	0	25	0	0	0
Cc1ccccc1-n1c(=O)cc(N2CCc3ccccc32)[nH]c1=O	0	0	0	25	0	0	0
CCC(=O)Nc1c(C#N)c2nc3ccccc3nc2n1-c1ccc(C)cc1	0	-	-	0	-	-	-
Cc1ccc(S(=O)(=O)Nc2ccc(NC(=O)Nc3cccc(C(F)(F)F)c3)cc2)cc1	0	0	0	30	0	0	29
COCc1[nH]nc2c1C(c1ccc(C)cc1)N(Cc1ccccc1)C2=O (stereo not drawn)	0	-	-	0	-	-	-
CC(C)(C#N)NC(=O)C(=O)c1c(-c2ccccc2)cc2ccccn12	0	0	0	0	0	0	-
O=C(NCCCNc1ccc(C(F)(F)F)cc1[N+](=O)[O-])c1ccc(F)cc1	0	0	0	0	0	0	-
COC(=O)C1=C(C)N(Cc2ccc(C(F)(F)F)cc2)C(=NCc2ccccc2)NC1c1ccc(C(F)(F)F)cc1 (stereo not drawn)	0	-	-	0	-	-	-
CCCCCc1c(C)nc(N2CCc3ccccc32)[nH]c1=O	0	-	-	26	-	-	0
COc1ccc(CCn2c(=N)c(C(=O)NC3CCCC3)cc3c(=O)n4cccc(C)c4nc32)cc1	0	0	0	0	0	0	-
O=C(NCc1ccccc1)c1cc(C2CCCCN2C(=O)OCCF)on1 (stereo not drawn)	0	-	-	24.8	-	-	0
Cc1cnc2nc(-c3ccccc3)ccc2c1	0	-	-	26	-	-	0
N#Cc1ccc(Nc2nc(-c3ccccc3)cs2)cc1	0	-	-	30	-	-	0
CCOc1ccc2nc(NC(=O)Cn3cnc4c3c(=O)n(C)c(=O)n4C)sc2c1	0	0	0	26.8	0	0	0
COc1cccc(-c2csc(N3CCN(C(=O)Nc4ccc(Cl)cc4)CC3)n2)c1	0	0	0	28	0	0	0
O=Cc1ccc(C(=O)OCC(=O)N2CCCC2)cc1	0	0	0	0	0	0	-
CCN1CCN(Cc2ccc(NC(=O)c3cc(NC(=O)C(=O)c4c[nH]c5ccccc45)cc(OC)c3)cc2C(F)(F)F)CC1	0	0	0	46.3	0	0	36.2
COc1ccc(C(=O)N[C@H](C(=O)Nc2ccc(S(=O)(=O)N3CCOCC3)cc2)C(C)C)cc1	0	0	0	25	0	0	0
O=C(c1ccccc1)c1ccc(C(=O)N2CCN(c3ccccc3O)CC2)cc1	0	-	-	0	-	-	-
C=CCn1c(C)nnc1SCC(=O)Nc1ccccc1C(=O)NC1CC1	0	-	-	25	-	-	0
SMILES	ASAP1 inh	procasp7 counter	LANA-H2A inh	ARFGAP1 inhibitor	Yeast superoxide	proCasp3 act	ARFGAP1 confirm
COC(C[C@H](O)C[C@H](O)[C@H](C)OCc1ccccc1)OC	0	0	0	0	0	0	-
COc1ccccc1N1CCN(CCCNC(=O)C2CCCN(c3ncnc4c3nc3n4CCCCC3)C2)CC1 (stereo not drawn)	0	0	0	0	0	0	-
Cc1ccc2cc(CCNC(=O)C(C)(C)C)c(=O)[nH]c2c1	0	0	0	28	0	0	0
Nc1cc2[nH]c(=O)c3ccccc3c2cc1[N+](=O)[O-]	0	-	-	28	-	-	0
Cc1nn(C)c(Cl)c1/C=N/OC(=O)c1ccccc1	0	0	0	32	0	0	0
CCCC(C(=O)Nc1ccc(S(=O)(=O)Nc2nccs2)cc1)c1ccccc1 (stereo not drawn)	0	-	-	0	-	-	-
COc1ccc(OC)c([N+](=O)[O-])c1C(N)=O	0	0	0	26	0	0	0
Cc1cc(=O)oc(C)c1C(=O)N1CCN(C)CC1	0	0	0	25	0	0	0
Cc1cccc(C)c1OCCNC(=O)OCc1ccccc1	0	0	0	0	0	0	-
COC(=O)c1cc(C)[nH]c2c(C)cc3nc4ccccc4c3c12	0	0	0	41	0	0	0
CCN(C(=O)c1cccnc1SC)C12CC3CC(CC(C3)C1)C2	0	0	0	0	0	0	-
Cc1ccc(C(=O)Nc2ccc3c(c2)C(=O)NC3=O)cc1	0	0	0	25	0	0	0
CC(=O)N1CCN=C1SCc1ccccc1Cl	0	0	0	0	0	0	-
C[C@@H]1CNC(=O)c2c(C(=O)N3CCN(c4ccccc4)CC3)ncn21	0	-	-	0	-	-	-
O=C1CCN(Cl)C(=O)N1Cl	0	-	-	25.9	-	-	0
CCOc1cc(/C=C2\SC(=N)N(c3nonc3N)C2=O)ccc1OCCN1CCOCC1	0	0	0	32	0	0	38
COc1ccc(-c2cc3nc(C)cc(C)n3n2)cc1	0	0	0	0	0	0	-
Clc1cccc(-c2nc(-c3ccc(-c4nn[nH]n4)cc3)no2)c1	0	0	0	0	0	0	-
CCC1(c2ccccc2)NC(=O)N(CC(=O)Nc2cccnc2Cl)C1=O (stereo not drawn)	0	0	-	0	0	0	-
O=C(O)c1ccc(/C=N/Nc2ccc(C(F)(F)F)cn2)cc1	0	-	-	0	-	-	-
Cc1ccc(C(=O)N[C@@H](C)CN2C3=NC[C@H](C(C)C)N3C[C@H]2Cc2ccc(O)cc2)cc1Br	0	0	0	26	0	0	0
CCN(C[C@H]1N[C@@](Cc2ccccc2)(C(=O)OC)[C@H]2C(=O)N(C)C(=O)[C@@H]12)C(=O)c1ccccc1	0	0	-	0	0	0	-
O=C(NCc1ccc(Cl)cc1)C1CCC(CNc2c(N3CCCCC3)c(=O)c2=O)CC1 (stereo not drawn)	0	0	0	0	0	0	-
Cn1c(=O)n(CCOc2ccccc2Cl)c2ccccc21	0	0	0	0	0	0	-
CN(C(=O)c1ccc(NC(=O)C2CCN(C(=O)OC(C)(C)C)CC2)cc1)C1CC1	0	0	0	25	0	0	0
CC(C)(CO)CNC1CCCN(C2Cc3ccccc3C2)C1 (stereo not drawn)	0	0	0	25	0	0	0
O=C(COC(=O)CSc1ccc([N+](=O)[O-])cc1)NCc1cccs1	0	0	0	26	0	0	0
